# Results reported in ChEMBL document CHEMBL2429814 (J Med Chem, 2013).
# Key:
# [1] = biological target: T1, Metabotropic glutamate receptor 5 (Rattus norvegicus, UniProt P31424); assay: Agonist activity at rat mGluR5 stably expressed in HEK293 cells assessed as increase in intracellular calcium level by Fluo-4AM dye-based fluorescence assay relative to glutamate; type: cell-based; conditions: read-out: Efficacy
# Procedure, shortened: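 HEK293 cells stably expressing rat mGlu5 (low receptor density), 15,000 cells/well, grown overnight, then loaded with Fluo-4AM for 50 min at 37°C in HBSS/20 mM HEPES/2.5 mM probenecid, pH 7.4. Triple-add protocol: compound, then glutamate EC20 140 s later, then EC80 60 s later. Fluorescence read over time. At least three independent runs in duplicate or triplicate; response given as % of glutamate maximum.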
# [2] = biological target: T1, Metabotropic glutamate receptor 5; assay: Agonist activity at rat mGluR5 stably expressed in HEK293 cells assessed as increase in intracellular calcium level by Fluo-4AM dye-based fluorescence assay; type: cell-based
# Procedure, shortened: (§1)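 HEK293 cells stably expressing rat mGlu5 (low receptor density line), 15,000 cells/well, grown overnight at 37°C/5% CO2. Loaded with Fluo-4AM for 50 min at 37°C in HBSS with 20 mM HEPES, 2.5 mM probenecid, pH 7.4. Triple add: compound, then EC20 glutamate 140 s later, then EC80 glutamate 60 s later. Calcium fluorescence read over time. Values are means of ≥3 independent experiments run in duplicate or triplicate.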
# [3] = biological target: Metabotropic glutamate receptor 5 (Rattus norvegicus) (UniProt P31424); assay: Positive allosteric modulation of rat mGluR5 stably expressed in HEK293 cells assessed as increase in intracellular calcium level by Fluo-4AM dye-based fluorescence assay relative to glutamate; type: functional, cell-based
# [4] = biological target: T1, Metabotropic glutamate receptor 5; assay: Positive allosteric modulation of rat mGluR5 stably expressed in HEK293 cells assessed as increase in intracellular calcium level by Fluo-4AM dye-based fluorescence assay; type: functional, cell-based; conditions: read-out: EC50; procedure, shortened: as §1
# [5] = biological target: Metabotropic glutamate receptor 5 (Rattus norvegicus) (UniProt P31424); assay: Potentiation of rat mGluR5 receptor stably expressed in HEK293 cells assessed as fold shift in glutamate concentration response curve at 10 uM relative to control; type: cell-based
# Procedure, shortened: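 HEK293 cells stably expressing rat mGlu5 were loaded with Fluo-4AM. Compound at 10 µM, or vehicle, was added, and a glutamate concentration-response curve followed 140 s later. The fold leftward shift of the glutamate curve was read from calcium fluorescence. Values are means of three independent experiments in triplicate.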
# [6] = biological target: T1, Metabotropic glutamate receptor 5; assay: Positive allosteric modulation of rat mGluR5
# [7] = biological target: Metabotropic glutamate receptor 5 (Homo sapiens, UniProt P41594); assay: Positive allosteric modulation of mGluR5 (unknown origin) at 10 uM relative to glutamate
# Procedure, shortened: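 HEK293 cells stably expressing rat mGlu5 (low receptor expression line) were plated overnight at 37°C/5% CO2 and loaded with Fluo-4AM for 50 min at 37°C in HBSS with 20 mM HEPES and 2.5 mM probenecid, pH 7.4. PAM (10 µM) or vehicle was added, then a glutamate concentration-response curve 140 s later. Read-out was calcium fluorescence, reported as glutamate fold-shift, three independent runs in triplicate.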
# Metabotropic glutamate receptor 5 (Rattus norvegicus), sequence (P31424 21-1203 limits assumed): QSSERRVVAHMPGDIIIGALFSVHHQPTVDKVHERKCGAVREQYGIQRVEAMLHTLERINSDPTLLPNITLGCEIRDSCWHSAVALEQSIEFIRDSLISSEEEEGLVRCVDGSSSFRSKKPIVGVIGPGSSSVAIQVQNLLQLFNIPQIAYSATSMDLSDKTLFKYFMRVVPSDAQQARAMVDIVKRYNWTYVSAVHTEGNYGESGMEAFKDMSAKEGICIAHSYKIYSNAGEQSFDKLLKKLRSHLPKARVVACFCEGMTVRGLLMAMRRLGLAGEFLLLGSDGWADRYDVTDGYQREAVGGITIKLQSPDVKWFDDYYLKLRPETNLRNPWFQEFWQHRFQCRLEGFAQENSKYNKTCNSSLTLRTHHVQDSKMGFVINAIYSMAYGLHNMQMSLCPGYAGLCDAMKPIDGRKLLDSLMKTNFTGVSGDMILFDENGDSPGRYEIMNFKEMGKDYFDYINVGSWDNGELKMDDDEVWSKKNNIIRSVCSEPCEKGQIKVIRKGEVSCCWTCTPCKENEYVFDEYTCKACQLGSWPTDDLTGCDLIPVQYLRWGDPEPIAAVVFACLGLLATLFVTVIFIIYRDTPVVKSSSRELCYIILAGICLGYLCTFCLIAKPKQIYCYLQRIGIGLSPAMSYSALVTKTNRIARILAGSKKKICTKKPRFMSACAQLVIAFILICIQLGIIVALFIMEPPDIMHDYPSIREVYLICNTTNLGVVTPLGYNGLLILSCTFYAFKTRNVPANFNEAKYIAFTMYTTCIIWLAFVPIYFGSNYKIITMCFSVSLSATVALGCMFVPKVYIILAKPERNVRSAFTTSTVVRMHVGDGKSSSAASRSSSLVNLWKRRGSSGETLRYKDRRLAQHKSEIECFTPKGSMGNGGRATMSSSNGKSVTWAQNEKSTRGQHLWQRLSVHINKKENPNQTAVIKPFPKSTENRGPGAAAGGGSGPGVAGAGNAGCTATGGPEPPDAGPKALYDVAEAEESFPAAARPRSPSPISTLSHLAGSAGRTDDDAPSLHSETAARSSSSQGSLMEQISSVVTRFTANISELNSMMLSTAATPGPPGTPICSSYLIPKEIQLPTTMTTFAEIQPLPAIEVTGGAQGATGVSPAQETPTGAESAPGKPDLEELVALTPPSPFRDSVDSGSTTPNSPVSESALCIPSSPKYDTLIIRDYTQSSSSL
# T1 sequence (P31424 whole entry): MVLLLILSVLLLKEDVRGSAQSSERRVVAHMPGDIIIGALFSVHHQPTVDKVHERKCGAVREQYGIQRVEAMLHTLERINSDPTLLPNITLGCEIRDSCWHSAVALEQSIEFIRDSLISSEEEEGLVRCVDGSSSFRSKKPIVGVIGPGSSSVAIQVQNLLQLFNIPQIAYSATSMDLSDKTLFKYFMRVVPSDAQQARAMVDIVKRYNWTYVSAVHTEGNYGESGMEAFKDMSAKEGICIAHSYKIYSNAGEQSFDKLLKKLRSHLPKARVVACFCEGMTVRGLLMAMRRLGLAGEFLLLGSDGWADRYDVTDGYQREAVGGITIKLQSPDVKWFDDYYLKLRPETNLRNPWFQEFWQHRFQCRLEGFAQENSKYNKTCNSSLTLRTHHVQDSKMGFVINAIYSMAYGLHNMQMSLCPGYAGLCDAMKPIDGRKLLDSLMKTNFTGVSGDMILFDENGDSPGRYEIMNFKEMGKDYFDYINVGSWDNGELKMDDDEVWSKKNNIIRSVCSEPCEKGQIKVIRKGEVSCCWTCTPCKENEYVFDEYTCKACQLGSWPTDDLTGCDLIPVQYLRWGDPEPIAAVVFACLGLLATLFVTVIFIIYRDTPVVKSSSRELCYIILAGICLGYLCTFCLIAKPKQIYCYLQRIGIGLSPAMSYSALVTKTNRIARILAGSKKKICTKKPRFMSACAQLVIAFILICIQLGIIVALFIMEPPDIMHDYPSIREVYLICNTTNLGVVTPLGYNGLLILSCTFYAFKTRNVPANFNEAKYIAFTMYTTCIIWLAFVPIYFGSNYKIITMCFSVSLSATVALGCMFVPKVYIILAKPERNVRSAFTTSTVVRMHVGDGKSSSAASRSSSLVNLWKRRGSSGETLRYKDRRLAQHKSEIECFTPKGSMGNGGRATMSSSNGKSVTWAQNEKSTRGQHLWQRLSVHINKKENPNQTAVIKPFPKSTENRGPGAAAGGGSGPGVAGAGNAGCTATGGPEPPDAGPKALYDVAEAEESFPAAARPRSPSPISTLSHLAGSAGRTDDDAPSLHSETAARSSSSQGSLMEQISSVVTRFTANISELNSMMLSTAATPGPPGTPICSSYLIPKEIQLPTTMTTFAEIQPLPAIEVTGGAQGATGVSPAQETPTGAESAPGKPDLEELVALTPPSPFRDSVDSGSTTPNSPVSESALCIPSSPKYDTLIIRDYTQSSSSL
# Metabotropic glutamate receptor 5 (Homo sapiens, UniProt P41594), sequence (P41594 21-1212 limits assumed): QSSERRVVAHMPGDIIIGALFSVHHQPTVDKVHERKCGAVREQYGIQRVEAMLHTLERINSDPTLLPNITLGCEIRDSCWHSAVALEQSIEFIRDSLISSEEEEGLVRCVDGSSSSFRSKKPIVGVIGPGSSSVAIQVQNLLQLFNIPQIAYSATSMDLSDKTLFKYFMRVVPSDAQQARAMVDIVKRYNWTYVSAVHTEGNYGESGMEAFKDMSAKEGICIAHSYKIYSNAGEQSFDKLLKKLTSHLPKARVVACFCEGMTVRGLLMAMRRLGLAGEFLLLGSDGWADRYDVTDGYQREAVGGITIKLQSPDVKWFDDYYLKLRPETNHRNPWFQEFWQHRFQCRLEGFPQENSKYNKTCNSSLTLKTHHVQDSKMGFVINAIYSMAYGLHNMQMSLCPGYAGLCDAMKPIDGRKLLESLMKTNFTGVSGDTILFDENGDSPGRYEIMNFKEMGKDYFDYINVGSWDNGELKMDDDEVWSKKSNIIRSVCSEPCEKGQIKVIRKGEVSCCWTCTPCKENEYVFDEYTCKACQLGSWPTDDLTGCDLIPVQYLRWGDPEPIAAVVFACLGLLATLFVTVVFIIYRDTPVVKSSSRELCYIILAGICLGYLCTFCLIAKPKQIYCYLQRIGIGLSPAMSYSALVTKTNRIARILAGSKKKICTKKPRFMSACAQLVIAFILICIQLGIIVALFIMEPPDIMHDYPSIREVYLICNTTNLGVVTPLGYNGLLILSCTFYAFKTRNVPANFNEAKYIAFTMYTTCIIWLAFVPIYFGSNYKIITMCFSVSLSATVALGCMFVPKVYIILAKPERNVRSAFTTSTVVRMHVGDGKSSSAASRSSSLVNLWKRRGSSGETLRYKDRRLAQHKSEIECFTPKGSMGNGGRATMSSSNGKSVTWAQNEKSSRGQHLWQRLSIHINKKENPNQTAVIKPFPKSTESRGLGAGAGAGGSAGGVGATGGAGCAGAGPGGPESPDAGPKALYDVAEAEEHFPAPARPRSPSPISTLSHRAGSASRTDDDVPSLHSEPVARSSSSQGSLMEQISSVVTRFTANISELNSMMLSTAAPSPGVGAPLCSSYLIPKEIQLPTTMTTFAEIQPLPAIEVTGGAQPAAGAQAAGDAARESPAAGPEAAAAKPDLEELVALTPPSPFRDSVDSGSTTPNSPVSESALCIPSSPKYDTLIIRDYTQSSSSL
EC50 [6] [nM],SMILES,Emax [1] [%],EC50 ([2]; read-out: EC50) [nM],Efficacy [3] [%],EC50 [4] [nM],fold change (FC) [5],fold change (FC) [7],EC50 ([2]; read-out: pEC50 (converted)) [nM]
–,C[C@@H](NC(=O)c1ccc(C#Cc2ccc(F)cn2)cn1)C(C)(C)O,13.5,1700,64.6,28.2,–,–,–
–,CC(C)(C)NC(=O)c1ccc(C#Cc2cccc(F)c2)cn1,–,–,–,2.6,–,–,–
–,Cc1ccccc1C#Cc1ccc(C(=O)N[C@H](C)C(C)(C)O)nc1,24.1,12400,59.9,217,–,–,–
–,C[C@@H](NC(=O)c1ccc(C#Cc2cccc(F)c2)nc1)C(C)(C)O,26.6,6800,64.9,80,–,–,–
–,O=C(NCC1CC1)c1ccc(C#Cc2cccc(F)c2)cn1,–,–,61.4,36.7,1.6,–,–
–,C[C@@H](NC(=O)c1ccc(C#Cc2cccnc2)cn1)C(C)(C)O,25.9,9300,71.5,344,–,–,–
–,Cc1nc(C#Cc2ccc(C(=O)N[C@H](C)C(C)(C)O)nc2)cs1,–,–,66.6,58.4,1.6,–,–
–,C[C@@H](NC(=O)c1nc(C#Cc2cccc(F)c2)cs1)C(C)(C)O,26.1,4780,62.1,33.5,–,–,–
–,C[C@@H](NC(=O)c1ccc(C#Cc2cccc(F)c2)cn1)C(F)(F)F,–,–,52.1,20.8,1.5,–,–
–,C[C@@H](NC(=O)c1ccc(C#Cc2ncccc2F)cn1)C(C)(C)O,29.2,3700,60.6,33.8,–,–,–
–,C[C@@H](NC(=O)c1ccc(C#Cc2ccccn2)cn1)C(C)(C)C,24.2,6110,63,63.3,–,–,–
–,C[C@@H](NC(=O)c1ccc(C#Cc2ccc(F)cc2)cn1)C(C)(C)O,38.4,1520,66.2,12.3,–,–,–
–,C[C@@H](NC(=O)c1cnc(C#Cc2cccc(F)c2)cn1)C(C)(C)O,17.2,3040,64.4,12.5,–,–,–
–,CC1(NC(=O)c2ccc(C#Cc3ccncc3)cn2)COC1,–,–,36,691,–,–,–
17,O=C(N[C@H]1C[C@H](O)C1)c1ccc(C#Cc2cccc(F)c2)cn1,–,–,–,–,–,–,–
–,C[C@@H](NC(=O)c1ccc(C#Cc2cccc(F)c2)cc1)C(C)(C)O,43.6,1040,53.9,7.5,–,–,–
–,Cc1nc(C#Cc2cccc(F)c2)ccc1C(=O)N[C@H](C)C(C)(C)O,9.2,1090,64.9,17.1,–,–,–
–,C[C@@H]1CC[C@H](c2noc(-c3ccc(F)cn3)n2)CN1C(=O)c1ccccc1,–,–,–,–,–,11,–
–,CC(C)(C)CNC(=O)c1ccc(C#Cc2cccc(F)c2)cn1,9.5,2570,63.9,16.6,–,–,–
–,CC(C)[C@H](C)NC(=O)c1ccc(C#Cc2cccc(F)c2)cn1,13.1,2220,66.7,20.4,–,–,–
–,CC(C)CNC(=O)c1ccc(C#Cc2cccc(F)c2)cn1,–,–,58.2,28.9,1.9,–,–
–,C[C@@H](NC(=O)c1ccc(C#Cc2cc(F)cc(F)c2)cn1)C(C)(C)O,37.9,3670,61.6,58.2,–,–,–
–,C[C@@H](NC(=O)c1ccc(C#CC2CCCC2)cn1)C(C)(C)O,14.8,9750,63.7,93.3,–,–,–
–,Cc1ccc(C#Cc2ccc(C(=O)N[C@H](C)C(C)(C)O)nc2)cc1,–,–,63.1,107,–,–,–
–,C[C@@H](NC(=O)c1ccc(C#Cc2ccc(F)cc2F)cn1)C(C)(C)O,38.2,3690,61.2,26.6,–,–,–
–,C[C@H](NC(=O)c1ccc(C#Cc2cccc(F)c2)cn1)C(F)(F)F,21.4,1390,60.8,21.9,–,–,–
–,CC(C)(CO)NC(=O)c1ccc(C#Cc2cccc(F)c2)cn1,9.3,729,60.9,7.9,–,–,–

EC50 [6] [nM],SMILES,Emax [1] [%],EC50 ([2]; read-out: EC50) [nM],Efficacy [3] [%],EC50 [4] [nM],fold change (FC) [5],fold change (FC) [7],EC50 ([2]; read-out: pEC50 (converted)) [nM]
–,C[C@@H](NC(=O)c1cnc(C#Cc2cccc(F)c2)nc1)C(C)(C)O,–,–,68.7,122,4,–,–
–,C[C@@H](NC(=O)c1ccc(C#Cc2cccc(F)c2)cn1)C(C)(C)F,42.8,2060,68.6,5.3,–,–,–
200,O=C(c1ccc(C#Cc2cccc(F)c2)nc1)N1CCC(O)CC1,–,–,–,–,–,–,–
–,CC(C)[C@@H](C)NC(=O)c1ccc(C#Cc2cccc(F)c2)cn1,22.5,1470,69.3,4.5,–,–,–
–,CC1(CCNC(=O)c2ccc(C#Cc3cccc(F)c3)cn2)COC1,16.3,2840,65.7,47.3,–,–,–
–,C[C@@H](NC(=O)c1ccc(C#Cc2ccccc2)cn1)C(C)(C)O,43.2,874,60.9,4.1,–,–,–
–,O=C1c2ccc(F)cc2CCC2CC[C@@H](c3noc(-c4ccc(F)cn4)n3)CN12 (stereo partly drawn),–,–,–,–,–,6,–
–,C[C@@H](NC(=O)c1ccc(C#Cc2ccccn2)cn1)C(C)(C)F,–,–,54.9,22.2,1.5,–,–
–,O=C(NCC(F)(F)F)c1ccc(C#Cc2cccc(F)c2)cn1,5.8,10700,67,224,–,–,–
–,C[C@@H](NC(=O)c1ccc(C#Cc2cc(F)ccn2)cn1)C(C)(C)O,33,3980,66.2,36,–,–,–
–,CC(C)[C@@H](C)NC(=O)c1ccc(C#Cc2ccccn2)cn1,–,–,58.5,79,1.3,–,–
–,CC1(CNC(=O)c2ccc(C#Cc3cccc(F)c3)cn2)COC1,–,–,60.4,10.7,3.3,–,–
–,C[C@@H](NC(=O)c1ncc(C#Cc2cccc(F)c2)cn1)C(C)(C)O,19.2,4130,64.1,47.6,–,–,–
–,C[C@@H](NC(=O)c1ccc(C#Cc2ccccc2F)cn1)C(C)(C)O,29.6,1160,60,8,–,–,–
–,C[C@@H](NC(=O)c1ccc(C#Cc2ccncc2)cn1)C(C)(C)O,22.4,4660,66.6,43,–,–,–
–,C[C@H](NC(=O)c1ccc(C#Cc2cccc(F)c2)cn1)C(C)(C)C,20,5400,70.8,51.9,–,–,–
–,C[C@@H](NC(=O)c1ccc(C#Cc2cccc(F)n2)cn1)C(C)(C)O,8.3,1300,63,13.6,–,–,–
–,Cc1cccc(C#Cc2ccc(C(=O)N[C@H](C)C(C)(C)O)nc2)c1,20.8,1360,68.6,6.5,–,–,–
–,C[C@@H](NC(=O)c1ccc(C#CC2CC2)cn1)C(C)(C)O,–,–,63.4,1290,–,–,–
–,CC(C)(O)CCNC(=O)c1ccc(C#Cc2cccc(F)c2)cn1,–,–,61.9,136,5.3,–,–
–,CC(C)(O)CNC(=O)c1ccc(C#Cc2cccc(F)c2)cn1,20,4020,61.5,34.6,–,–,–
–,Cc1cc(C#Cc2cccc(F)c2)cnc1C(=O)N[C@H](C)C(C)(C)O,–,–,66.4,105,2.3,–,–
–,C[C@@H](NC(=O)c1ccc(C#Cc2cccc(F)c2)nn1)C(C)(C)O,16.5,2120,70.2,21.9,–,–,–
–,O=C(NCC1CCC1)c1ccc(C#Cc2cccc(F)c2)cn1,4.7,–,68.1,84,–,–,> 10000
–,CCCNC(=O)c1ccc(C#Cc2cccc(F)c2)cn1,8.3,3010,65.9,34.4,–,–,–
–,C[C@@H](NC(=O)c1ccc(C#Cc2cccc(F)c2)cn1)C(C)(C)C,31.2,2750,66,17.8,–,–,–
–,Cc1cc(C(=O)N[C@H](C)C(C)(C)O)ncc1C#Cc1cccc(F)c1,–,–,66.6,242,–,–,–
